Measured values from the array DNA melting data of Ke et al. (doi:10.1101/2024.01.08.574731).

How the values were obtained:
[1] = melting temperature; fluorescence melt of hairpins on a sequencing array, two-state fit, raised by 9.35 °C to match UV melts; conditions: sodium 0.088 M
Method in brief: (§1)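 On a sequenced MiSeq flow cell, library hairpins with annealed Cy3 and quencher oligos were imaged for Cy3 fluorescence in 2.5 °C steps up to 60 °C, in 50 mM Na-HEPES pH 8.0, 25 mM NaCl. Normalisation used pre-quench Cy3 and control constructs. Bootstrapped two-state fits gave melting temperature and folding enthalpy, combined by inverse variance across four replicates and with fitted temperatures raised by 9.35 °C to match UV melts.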

[2] = folding enthalpy; higher = less favourable; fluorescence melt of hairpins on a sequencing array, two-state fit; conditions: sodium 0.088 M
Method in brief: as §1

Sequence | Tm [1] | folding enthalpy [2]
GCTTTCCCGAAAGGGAGC (((..(((....)))))) | 34.3 °C | -10.2 kcal/mol
GCTTTCGAAAGAAACAGC ((((((....)))..))) | 32.8 °C | -16.3 kcal/mol
GCTTTCGAAAGAAGAAGC ((((((....)))..))) | 32.1 °C | -22.2 kcal/mol
GCTTTCGAAAGAAGAGC ((((((....))).))) | 37.3 °C | -17.5 kcal/mol
GCTTTCGAAAGAAGCAGC ((((((....)))..))) | 35.4 °C | -12.9 kcal/mol
GCTTTCGAAAGAAGGAGC ((((((....)))..))) | 31.5 °C | -17.8 kcal/mol
GCTTTCGGAAACGAAAAC (.(((((....))))).) | 36.4 °C | -22.4 kcal/mol
GCTTTCGGAAACGGAAGC ((((.((....)).)))) | 53.2 °C | -39.8 kcal/mol
GCTTTGCGAAAGCACAGC (((.(((....))).))) | 50.7 °C | -47.5 kcal/mol
GCTTTGCGAAAGCACTGC ((..(((....)))..)) | 43 °C | -17.5 kcal/mol
GCTTTGCGAAAGCAGTGC ((..(((....)))..)) | 38.4 °C | -13.8 kcal/mol
GCTTTGCGAAAGCATGGC ((..(((....)))..)) | 49.5 °C | -16.7 kcal/mol
GCTTTGCGAAAGCCCAGC (((..((....))..))) | 31.5 °C | -14.1 kcal/mol
GCTTTGCGAAAGCGAAGC ((((.((....)).)))) | 66.2 °C | -37.2 kcal/mol
GCTTTGCGAAAGCGACGC ((.(.((....)).).)) | 47.6 °C | -15.2 kcal/mol
GCTTTGCGAAAGCTAGGC ((.(.((....)).).)) | 44.7 °C | -15.7 kcal/mol
GCTTTGCGAAAGCTATGC ((.(.((....)).).)) | 45.6 °C | -12.6 kcal/mol

Sequence | Tm [1] | folding enthalpy [2]
GCTTTGGGAAACTAAAGC (((((.(....).))))) | 44.3 °C | -27.4 kcal/mol
GCTTTGTCGAAAGACAGC (((..(((....)))))) | 35.3 °C | -12 kcal/mol
GCTTTTCGAAAGAAAGC (((.(((....)))))) | 44.5 °C | -25.1 kcal/mol
GCTTTTCGAAAGAATAGC (((.(((....))).))) | 44 °C | -29.3 kcal/mol
GCTTTTGGAAACAAAAAC (.(((((....))))).) | 26.6 °C | -13.2 kcal/mol
GCTTTTGGAAACAAGAGC (((.(((....))).))) | 41 °C | -20 kcal/mol
GCTTTTTCGAAAGAAAGC (((..(((....)))))) | 34.4 °C | -17.7 kcal/mol
GGAAAACCGAAAGGTTCC (((..(((....)))))) | 35.8 °C | -13.8 kcal/mol
GGAAACACGAAAGTGTCC (((..(((....)))))) | 36.5 °C | -12.6 kcal/mol
GGAAACCGAAAGGTGTCC (((.(((....))).))) | 52.4 °C | -31.1 kcal/mol
GGAAACGCGAAAGCGTCC (((..(((....)))))) | 39.1 °C | -9.21 kcal/mol
GGAAAGCCGAAAGGCTCC (((..(((....)))))) | 42.2 °C | -11.2 kcal/mol
GGAAAGGCGAAAGCCTCC (((..(((....)))))) | 41.3 °C | -10.6 kcal/mol
GGAACAGGAAACTGTTCC (((((((....))))))) | 60.6 °C | -35.9 kcal/mol
GGAACCGAAAGGTATCC ((((((....))).))) | 40.8 °C | -18.2 kcal/mol
GGAACCGAAAGGTCTCC ((((((....))).))) | 44.7 °C | -22.1 kcal/mol
GGAACCGAAAGGTTTCC ((((((....))).))) | 53.8 °C | -18.5 kcal/mol
